From the EternaBench riboswitch data come the findings set out here.

In this series the test system is MS2 coat protein. As to the kind of experiment: apparent Kd, MS2 coat protein; higher = weaker binding; RNA-MaP array; FMN 200 µM where present. Put shortly: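 Stalled E. coli RNA polymerase produced the designs on Illumina sequencing-chip clusters. SNAP-549-labelled MS2 coat protein was added from 0.7 or 1.5 nM, doubling to 3 µM, without and then with constant ligand, in 100 mM Tris-HCl pH 7.5, 80 mM KCl, 4 mM MgCl2, BSA, DTT, yeast tRNA and Tween-20. The apparent Kd is the median of filtered per-cluster fits of green signal normalised to red-channel RNA signal and control-cluster median Fmax.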

Setting [1] is: designed as: OFF switch for flavin mononucleotide, no ligand.
Where [2] appears, read: ligand present: flavin mononucleotide, designed as: OFF switch for flavin mononucleotide.
Setting [3] is: designed as: ON switch for flavin mononucleotide, no ligand.
[4] abbreviates: ligand present: flavin mononucleotide, designed as: ON switch for flavin mononucleotide.

Consider “AUUGAGUGAGGAUAUCCCGCUGCCGUGCGACCAUGGAGCUGGGAGAAGGCACAUGAGGAUCACCCAUGUGAGUU”, for which the apparent Kd (in general, a dissociation constant that holds for the conditions of the assay) by setting is: under setting [1], 19.3 nM; under setting [2], 45 nM. On to “UGUUUCUUGUAAGGAUAUACUAGCGAUAAGCUAGUAGAAGGUACUGUCUUUUGUAUCUCAUAUUUACAUGAGGAUCACCCAUGU”, for which the “apparent Kd” value was 9.41 nM under setting [3] and 8.07 nM under setting [4].

For the sequence “UGGUCAUCAUCAGGAUAUUAACAUGGGCUACAUUAAGAAGGGAUAGUGGGAGAGGAAGUGAAACAUGAGGAUCACCCAUGUUGU”, the “apparent Kd” value was 32.9 nM under setting [3] and 16.2 nM under setting [4].

Turning to “GUGAAACAUGAGGAUCACCCAUGUGAGGAUAUGUUUUAGUACUGCUGACAGUACAUCUAUAGAAGGCACAAAGG”, the “apparent Kd” value is, setting by setting: under setting [1], 26.8 nM; under setting [2], 29.9 nM. For “GGUGGACAUGAGGAUCACCCAUGUGAGGAUAUCGGCCGGUUCGUGGUGGCUGGCUUCUCGAGAAGGCGCAUAGU” the same measures were 55.8 nM and 65.7 nM.

Take “AAUAACAGAGGAUAUACUAUUUUAUGUGUUUGUUGUUUUGAACAUGAGGAUCACCCAUGUAGAAGGCUGAUUAA”: the “apparent Kd” value under setting [1] worked out at 40.5 nM and the “apparent Kd” value under setting [2] came out at 47 nM. As to “AAGAAGUGAGGAUAUGCAGUGGCCUGUAGACGCAAGCACUUGUAGAAGGCACAUGAGGAUCACCCAUGUUUAAA”, the “apparent Kd” value under setting [1] came to 35 nM and the “apparent Kd” value under setting [2] is 32.8 nM. As to “UCCUACAUGGGAGGAUAUGGGAUGAUAACAUGAGGAUCACCCAUGUUAAAGAUGCCGAGAGGCAACUAGAAGGCCCAUGUAGGU”, the “apparent Kd” value reads like this: under setting [3], 434 nM; under setting [4], 70.3 nM. Turning to “UUUGUGUCAGGAUAUCGGGCCAGCAAUACGGUAUGUGGGCACGAGAAGGGACAUGAGGAUCACCCAUGUGCCUU”, the “apparent Kd” value is, setting by setting: under setting [1], 14.8 nM; under setting [2], 16.4 nM.

Consider “CGUAUGUGAGGAUAUGACAAUGGUAUCUUCGGAUACCAUUGUCAGAAGGAACAUGAGGAUCACCCAUGUAGAUC”, for which the “apparent Kd” value under setting [1] is 53.2 nM and the “apparent Kd” value under setting [2] turned out to be 110 nM. Take “GGAUCGUAAGGAUAUACAUGAGGAUCACCCAUGUGGAUCUAACGGGUCGCCAAGUCGUGUAGAAGGUGCCGUCU”: the “apparent Kd” value is 22.7 nM under setting [1] and 20.6 nM under setting [2]. As for “UUUACUUACGAAGGAUAUGGAUACAUGAGGAUCACCCAUGUAUGUAUGAUGAUCUAGUAGUUGGGCCAGAAGGUCGUGAUUAUU”, the “apparent Kd” value is 16.9 nM under setting [1] and 21.8 nM under setting [2]. In the case of “GUAGCAUACCGAGGAUAUUCUGGGCUUAAAUAAACAUGAGGAUCACCCAUGUGGCGAAAGCCUAGGGAGAAGGCGGAAUGCUAC”, the “apparent Kd” value under setting [3] is 13.7 nM and the “apparent Kd” value under setting [4] worked out at 13 nM. Consider “AAAAAACAAGGAUAUACGAAGGAUGGUUAUCUUAAUUUUUGACAUGAGGAUCACCCAUGUAGAAGGUGUUAAAA”, for which the “apparent Kd” value by setting is: under setting [1], 37.9 nM; under setting [2], 76.2 nM.

As for “UCACGUCGCCAAGGAUAUACCCGAAGAUCCAUGGUAGAAGGUGGUGACAUGAGGAUCACCCAUGUCCGCGCGGACAAGUGUGCU”, the “apparent Kd” value was found to be 66 nM under setting [1] and 14.7 nM under setting [2]. Take “GGGUACAUCGGAGGAUAUCAUGUAAAUACAUGAGGAUCACCCAUGUCGAUGGAGACAUCGGAGAUUGAGAAGGCCGAUGUUCCG”: the “apparent Kd” value reads like this: under setting [3], 202 nM; under setting [4], 9.84 nM. Consider “UCGAACGGAAACAAAGUAAAUAGACAUGAGGAUCACCCAUGUAAGGAUAUGCCUACUAAAAGUAGGCAGAAGGUACGCGUUCGA”, for which the “apparent Kd” value is 16.5 nM under setting [1] and 20.7 nM under setting [2]. As to “UUAUCUUGUCAAGGAUAUGUUGUAUUGAUCUGAAAACAUGAGGAUCACCCAUGUAUACGGUGGGAACAGAAGGUGAAUGUAGAA”, the “apparent Kd” value under setting [2] came out at 721 nM.

For the sequence “AAAUAAACUACGAAGAUAUCCUCACAUGAGGAUCACCCAUGUCAGGAUAUUUGUCCUAAAAGGACAGAGAAGGGACAUCGUAGA”, the “apparent Kd” value is 5.15 nM under setting [1] and 11.4 nM under setting [2]. Consider “GGGUACAUCGGAGGAUAUCAUGUAUAUACAUGAGGAUCACCCAUGUCGUACGAGAGUACGGAGAUUGAGAAGGCCGAUGUACCG”, for which the “apparent Kd” value is, setting by setting: under setting [3], 39.4 nM; under setting [4], 14.4 nM. As for “CUCUUGUCAGGAUAUCUAAGCUGCCUCCCAGUAGCCGAAUUAGAGAAGGGACAUGAGGAUCACCCAUGUAAACG”, the “apparent Kd” value was found to be 105 nM under setting [1] and 34.2 nM under setting [2]. In the case of “UUGCGGUAGGAGAAGGACAGAGGCGGAAACACAAACAUGAGGAUCACCCAUGUAGGAUAUCCUACCUAACGCGGACUCCUCCAG”, the “apparent Kd” value reads like this: under setting [1], 6.3 nM; under setting [2], 8.88 nM. “CGGCCAUAUCGAGGAUAUAAGUCUAGGACAUGAGGAUCACCCAUGUAUGUCUUAGAAGGCGAUAUGGCCAGCCUGUUACAGGCA”: the “apparent Kd” value is 28.9 nM under setting [3] and 5.83 nM under setting [4]. In the case of “UAUUAAUAAUAAGGAUAUACGUCACUGCUUCGGCAGUGUGGUAAGAUCACAUGAGGAUCACCCAUGUAGAAGGAAUAUAAAAUU”, the “apparent Kd” value reads like this: under setting [1], 11.2 nM; under setting [2], 9.26 nM. With “AAUCCGUCACAUGAGGAUCACCCAUGUGACCCUACUAUUGGACAGGAUAUCCAAGGGUCGAAGCGGGAGAAGGGUCACAAUGGG”, the “apparent Kd” value was determined as 32.5 nM under setting [3] and 51.9 nM under setting [4]. For the sequence “AAACACGGACAUGAGGAUCACCCAUGUGGCGAAAGCCUUGGGAGAAGGUAUUAUGCAAAGCAUUAUAAGGAUAUUCAUACCGUG”, the “apparent Kd” value under setting [3] is 821 nM and the “apparent Kd” value under setting [4] turned out to be 187 nM.

For “CGAUAUUAUGCAGGAUAUCUCCCUUGAAUGCGGAGAGAAGGGCAUAGGGAGACAUACGCCUUAUUACAUGAGGAUCACCCAUGU”, the “apparent Kd” value by setting is: under setting [1], 9.4 nM; under setting [2], 8.29 nM.

In the case of “UUAAUUAAUUAAUUGCAGUUACAUGAGGAUCACCCAUGUAUAUAGGAUAUCGUCAGGAAUACUGACGAGAAGGAUAUACUCUGC”, the “apparent Kd” value is 21.6 nM under setting [1] and 26.7 nM under setting [2]. As for “GGAUAGGACAGAGGAUAUACGUGCUAGAGUUACUAGCAAAAUUUCCUCACAUGAGGAUCACCCAUGUAGAAGGCUGUCCUAUCG”, the “apparent Kd” value reads like this: under setting [1], 15.6 nM; under setting [2], 470 nM. For the sequence “UGACCCAUGACAUGAGAUGACAUGAGGAUCACCCAUGUUUACAAGGAUAUGUUGGUCAAAGGUCGGCAGAAGGUGUAAUGGGAU”, the “apparent Kd” value came to 49 nM under setting [1] and 128 nM under setting [2]. With “GUCCAACAUGAGGAUCACCCAUGUGAGGAUAUGCGAAUUUCAUCAAAAGAUGAAAUUUGCAGAAGGCACAGGAC”, the “apparent Kd” value runs as follows: under setting [1], 20.2 nM; under setting [2], 32.8 nM. “UUGUUAAGAGGAUAUACAUGAGGAUCACCCAUGUGAGAAGUCCAGGGCGUAUUUUCUUGUAGAAGGUUUAGCCC”: the “apparent Kd” value is, setting by setting: under setting [1], 25.1 nM; under setting [2], 15.8 nM.

For “CUAUGAGCGAUAGGAUAUACUGAGAUUGAGUGGGUAGAAGGAUCGAUAGUGUAGAAGACAUGAGGAUCACCCAUGUUACGGGUU”, the “apparent Kd” value came out at 892 nM under setting [3] and 290 nM under setting [4]. “GGUACUCAAAGAGUACCAAAACGAACAUGAGGAUCACCCAUGUAGGAUAUGCUACUCAAAGAGUAGCAGAAGGACAUGUGCAGA”: the “apparent Kd” value reads like this: under setting [1], 29.6 nM; under setting [2], 149 nM. For the sequence “UGGUACUACGGAGGAUAUCAUGUGUAAACAUGAGGAUCACCCAUGUCGUACGAGAGUACGGAGAUUGAGAAGGCCGUAGUACCU”, the “apparent Kd” value is, setting by setting: under setting [3], 85.4 nM; under setting [4], 16.7 nM.

As for “UCCUUGUCCUGAGGAUAUCCGCGGUUCCCAAAAGGAGAAGGCAGGACAUGAGGAUCACCCAUGUACCGAGAAAACGUGCAGAGU”, the “apparent Kd” value reads like this: under setting [1], 12.7 nM; under setting [2], 105 nM.
